Measured values reported in ChEMBL document CHEMBL1799991, “Discovery of a novel class of 2-aminopyrimidines as CDK1 and CDK2 inhibitors” (Bioorg Med Chem Lett, 2011).

Experiments:
[1] = molecular target: Cyclin-dependent kinase 2 (Homo sapiens, UniProt P24941); test: Inhibition of CDK2 in presence of 100 uM ATP
[2] = molecular target: Cyclin-dependent kinase 1 (Homo sapiens, UniProt P06493); test: Inhibition of CDK1 in presence of 100 uM ATP
HCT-116 = test: Cytotoxicity against human HCT116 cells after 48 hrs; type: functional; conditions: HCT-116, 48 h
Procedure, shortened: (§1)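 Exponentially growing cells exposed to test compounds at various concentrations for 48 h, then cell numbers counted; GI50 taken as the concentration giving 50% growth inhibition. Values are means of three experiments.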

A549 = test: Cytotoxicity against human A549 cells after 48 hrs; type: functional; conditions: A549, 48 h; procedure, shortened: as §1
EJ = test: Cytotoxicity against human EJ cells after 48 hrs; type: functional; procedure, shortened: as §1

Chain of Cyclin-dependent kinase 1 (P06493 whole entry): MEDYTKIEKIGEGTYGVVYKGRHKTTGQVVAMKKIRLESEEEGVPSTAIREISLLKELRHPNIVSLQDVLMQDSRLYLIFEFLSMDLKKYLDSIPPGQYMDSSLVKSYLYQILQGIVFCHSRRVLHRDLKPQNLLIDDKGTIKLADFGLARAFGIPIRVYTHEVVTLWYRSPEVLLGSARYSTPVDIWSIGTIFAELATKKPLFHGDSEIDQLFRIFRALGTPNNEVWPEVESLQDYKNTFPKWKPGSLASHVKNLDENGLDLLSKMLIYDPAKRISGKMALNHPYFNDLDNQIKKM

Nc1nccc(-c2cc(N3CCCCC3)ccc2O)n1
IC50 [1]: > 10000 nM
IC50 [2]: > 10000 nM

Nc1nccc(-c2cc(N3CCOCC3)ccc2O)n1
IC50 [1]: 790 nM
IC50 [2]: 2240 nM

Nc1nccc(-c2cc(N3CCS(=O)(=O)CC3)ccc2O)n1
IC50 [1]: 3980 nM
IC50 [2]: 7500 nM

Nc1nccc(-c2cc(N3CCC(=O)CC3)ccc2O)n1
IC50 [1]: > 10000 nM
IC50 [2]: > 10000 nM

Nc1nccc(-c2cc(N3CCC(O)CC3)ccc2O)n1
IC50 [1]: 3760 nM
IC50 [2]: 10000 nM

Nc1nccc(-c2cc(N3CCC(O)C3)ccc2O)n1 (stereo not drawn)
IC50 [1]: 2110 nM
IC50 [2]: 2990 nM

Nc1nccc(-c2cc(N3C[C@H](O)[C@@H](O)C3)ccc2O)n1
IC50 [1]: 21 nM
GI50 (HCT-116): 2500 nM
IC50 [2]: 15 nM
GI50 (A549): 5500 nM
GI50 (EJ): 4000 nM

Cc1cc(-c2cc(N3C[C@H](O)[C@@H](O)C3)ccc2O)nc(N)n1
IC50 [1]: 42 nM
GI50 (HCT-116): 400 nM
IC50 [2]: 20 nM
GI50 (A549): 2000 nM
GI50 (EJ): 900 nM

CCc1cc(-c2cc(N3C[C@H](O)[C@@H](O)C3)ccc2O)nc(N)n1
IC50 [1]: 50 nM
GI50 (HCT-116): 1000 nM
IC50 [2]: 31 nM
GI50 (A549): 3000 nM
GI50 (EJ): 1500 nM

CC(C)c1cc(-c2cc(N3C[C@H](O)[C@@H](O)C3)ccc2O)nc(N)n1
GI50 (HCT-116): 900 nM
IC50 [2]: 94 nM
GI50 (A549): 1800 nM
GI50 (EJ): 1500 nM

CCCCCCc1cc(-c2cc(N3C[C@H](O)[C@@H](O)C3)ccc2O)nc(N)n1
IC50 [1]: 450 nM
GI50 (HCT-116): 500 nM
IC50 [2]: 260 nM
GI50 (A549): 700 nM
GI50 (EJ): 800 nM

Nc1nc(-c2cc(N3C[C@H](O)[C@@H](O)C3)ccc2O)cc(C2CC2)n1
IC50 [1]: > 10000 nM
IC50 [2]: > 10000 nM

Nc1nc(-c2cc(N3C[C@H](O)[C@@H](O)C3)ccc2O)cc(C2CCCC2)n1
IC50 [1]: 42 nM
GI50 (HCT-116): 400 nM
IC50 [2]: 23 nM
GI50 (A549): 2000 nM
GI50 (EJ): 900 nM

Nc1nc(-c2cc(N3C[C@H](O)[C@@H](O)C3)ccc2O)cc(C2CCCCC2)n1
IC50 [1]: 52 nM
GI50 (HCT-116): 800 nM
IC50 [2]: 45 nM
GI50 (A549): 1200 nM
GI50 (EJ): 1200 nM

Nc1nc(-c2cc(N3C[C@H](O)[C@@H](O)C3)ccc2O)cc(C2CCCCCC2)n1
IC50 [1]: 90 nM
GI50 (HCT-116): 300 nM
IC50 [2]: 31 nM
GI50 (A549): 600 nM
GI50 (EJ): 700 nM

Nc1nc(-c2cc(N3C[C@H](O)[C@@H](O)C3)ccc2O)cc(C2CCCNC2)n1 (stereo partly drawn)
IC50 [1]: 360 nM
GI50 (HCT-116): > 10000 nM
IC50 [2]: 220 nM
GI50 (A549): > 10000 nM
GI50 (EJ): > 10000 nM

Nc1nc(-c2cc(N3C[C@H](O)[C@@H](O)C3)ccc2O)cc(C2CCNCC2)n1
IC50 [1]: 200 nM
GI50 (HCT-116): > 10000 nM
IC50 [2]: 340 nM

CN(C)c1cc(-c2cc(N3C[C@H](O)[C@@H](O)C3)ccc2O)nc(N)n1
IC50 [1]: 250 nM
GI50 (HCT-116): > 10000 nM
IC50 [2]: 280 nM

Nc1nc(-c2cc(N3C[C@H](O)[C@@H](O)C3)ccc2O)cc(N2CCOCC2)n1
IC50 [1]: 940 nM
GI50 (HCT-116): > 10000 nM
IC50 [2]: 1000 nM

CN1CCN(c2cc(-c3cc(N4C[C@H](O)[C@@H](O)C4)ccc3O)nc(N)n2)CC1
IC50 [1]: 300 nM
GI50 (HCT-116): > 10000 nM
IC50 [2]: 420 nM

Nc1nc(NCCN2CCOCC2)cc(-c2cc(N3C[C@H](O)[C@@H](O)C3)ccc2O)n1
IC50 [1]: 450 nM
GI50 (HCT-116): > 10000 nM
IC50 [2]: 790 nM

Nc1nc(NC2CCCC2)cc(-c2cc(N3C[C@H](O)[C@@H](O)C3)ccc2O)n1
IC50 [1]: 15 nM
GI50 (HCT-116): 3000 nM
IC50 [2]: 19 nM
GI50 (A549): 7000 nM
GI50 (EJ): 4500 nM

Nc1nc(NC2CCCCC2)cc(-c2cc(N3C[C@H](O)[C@@H](O)C3)ccc2O)n1
IC50 [1]: 60 nM
GI50 (HCT-116): 900 nM
IC50 [2]: 20 nM
GI50 (A549): 1500 nM
GI50 (EJ): 2000 nM
